Values joined by “and” are separate entries in the source; they are usually repeats but may differ in a detail not shown here. Equal entries are not always repeated.

The species entered for one assay is Mus musculus. Briefly: Inhibitory effect in a thioglycollate induced peritonitis model of acute inflammation in mice. Format: functional.
In assay [1] the target is T1, E-selectin (Homo sapiens, UniProt P16581).
T1 sequence (P16581 whole entry): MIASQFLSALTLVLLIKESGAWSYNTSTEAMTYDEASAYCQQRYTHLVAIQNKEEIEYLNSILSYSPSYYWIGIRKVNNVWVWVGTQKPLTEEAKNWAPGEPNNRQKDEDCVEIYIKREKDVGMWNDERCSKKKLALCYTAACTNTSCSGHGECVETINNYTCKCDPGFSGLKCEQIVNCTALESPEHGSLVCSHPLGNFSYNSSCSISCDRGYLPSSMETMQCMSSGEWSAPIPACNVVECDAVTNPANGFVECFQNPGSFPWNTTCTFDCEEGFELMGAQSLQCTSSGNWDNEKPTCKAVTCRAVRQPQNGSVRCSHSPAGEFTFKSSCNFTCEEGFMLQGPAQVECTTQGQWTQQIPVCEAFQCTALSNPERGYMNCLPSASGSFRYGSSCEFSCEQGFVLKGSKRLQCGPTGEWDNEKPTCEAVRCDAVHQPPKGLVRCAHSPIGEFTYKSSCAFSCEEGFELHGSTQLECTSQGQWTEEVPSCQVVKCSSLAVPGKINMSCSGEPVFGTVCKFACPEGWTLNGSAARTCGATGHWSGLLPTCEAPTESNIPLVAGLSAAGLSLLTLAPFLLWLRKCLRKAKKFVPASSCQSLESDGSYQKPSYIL
Briefly: In vitro inhibitory activity against Selectin E. In a few lines: (§1)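 Cell-free competitive binding assay in which immobilized E-selectin is incubated with a multivalent polylysine/sialyl Lewis^a conjugate and then treated with test compounds. The sLe^x tetrasaccharide is run as a reference on every plate. Relative IC50 is IC50(test)/IC50(sLe^x) from the same plate. Data come from three separate assays.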

Assay [2] has as its target T2, E-selectin (Homo sapiens) (UniProt P16581).
T2 sequence (whole entry): T1 sequence (P16581 whole entry)
The assay is described as follows: Ratio of IC50 of compound to IC50 of sLex. Type of assay: functional. An outline of the steps: as §1

Assay [3] addresses T1, E-selectin. The assay is described as follows: In vitro inhibitory activity against Selectin E measured by sLex(static cell free ligand binding assay). In a few lines:
as §1

Take `C[C@@H]1O[C@@H](O[C@@H]2[C@H](CO)OCC[C@H]2O[C@@H]2O[C@@H](CO)[C@H](O)C(O[C@@H](CC3CCCCC3)C(=O)[O-])[C@@H]2O)[C@@H](O)[C@@H](O)[C@@H]1O.[Na+]` (some centres undefined): the 50% effect level in the assay listed under Mus musculus (ED50) was put at a dose of 15 mg/kg. Further, the IC50 (in general, the concentration needed to halve the response being measured) against E-selectin [1] was 33 µM and 24 µM and 51 µM and 36 µM. In addition, the Relative IC50 in assay [2] is 0.031 [middle of 4 runs].
Take `COC(=O)CCCCCCCCO[C@@H]1C[C@@H](CO)[C@@H](O[C@@H]2O[C@@H](O)[C@H](O)[C@H](O[C@]3(C(=O)O)C[C@@H](O)[C@@H](NC(C)=O)[C@H]([C@H](O)[C@H](O)CO)O3)[C@@H]2O)[C@H](O[C@@H]2O[C@@H](C)[C@@H](O)[C@H](O)[C@@H]2O)[C@@H]1NC(C)=O`: at E-selectin [3], the IC50 was 1180 µM and 889 µM and 1310 µM and 1130 µM.

For the origin of these results see ChEMBL document CHEMBL1132485, “Synthesis and biological evaluation of a potent E-selectin antagonist” (J Med Chem, 1999).
